Source: ChEMBL document CHEMBL4024775, “Quinazolinone-Based Anticancer Agents: Synthesis, Antiproliferative SAR, Antitubulin Activity, and Tubulin Co-crystal Structure” (J Med Chem, 2018)
pIC50: −log10 of the molar value. Activity calls are given as the source filed them. No cut-off for these calls is given here.

Tested on: not listed separately
Assay: Inhibition of bovine brain tubulin polymerization preincubated for 15 mins followed by GTP addition measured after 20 mins by spectrophotometric analysis
Set-up: species or system Bos taurus
Details: not given
Outline: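 Bovine brain tubulin 1.0 mg/mL (10 µM) was preincubated without GTP with varied compound concentrations for 15 min at 30 °C, then chilled and given GTP (0.4 mM final). After a 0 °C baseline, turbidity rise was followed for 20 min after a jump to 30 °C. IC50 is the concentration that halves the turbidity increase.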

| Structure (SMILES) | pIC50 |
| --- | --- |
| COc1cc2c(cc1OS(N)(=O)=O)NC(=O)N(Cc1ccccc1Cl)C2 | 5.30 |
| COc1ccccc1CN1Cc2cc(OC)c(OS(N)(=O)=O)cc2NC1=O | 5.60 |
| COc1cc2c(cc1OS(N)(=O)=O)NC(=O)N(Cc1cccc(OC)c1OC)C2 | 5.07 |

Other lines, results leading:

| pIC50 | Structure (SMILES) |
| --- | --- |
| 5.60 | COc1ccc(OC)c(CN2Cc3cc(OC)c(OS(N)(=O)=O)cc3NC2=O)c1 |
| 5.25 | COc1cc2c(cc1OS(N)(=O)=O)NC(=O)N(Cc1cc(OC)c(OC)c(OC)c1)C2 |

Tested on: DU-145
Assay: Antiproliferative activity against human DU145 cells after 96 hrs by WST-1 cell proliferation assay
Type: functional
Details: DU-145, 96 h
Outline: (§1)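 Cells kept in RPMI-1640 with 10% FBS, penicillin and streptomycin at 37 °C, 5% CO2. Seeded at 5000 cells/well and exposed to 10-9–10-4 M compound or vehicle for 96 h. Live cells were read by WST-1. Viability was taken as percent of mean control and used to derive GI50. Triplicate experiments, mean values.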

| Structure (SMILES) | GI50 [µM] |
| --- | --- |
| COc1cc2c(cc1OS(N)(=O)=O)NC(=O)N(Cc1ccccc1)C2 | > 100 |
| COc1cccc(CN2Cc3cc(OC)c(OS(N)(=O)=O)cc3NC2=O)c1 | 33 |
| COc1cc2c(cc1OS(N)(=O)=O)NC(=O)N(Cc1ccccc1Cl)C2 | 0.5 |
| COc1cc2c(cc1O)NC(=O)N(Cc1ccccc1C)C2 | > 100 |
| COc1cccc(CN2Cc3cc(OC)c(O)cc3NC2=O)c1 | > 100 |
| COc1ccc(CN2Cc3cc(OC)c(OS(N)(=O)=O)cc3NC2=O)cc1 | > 100 |
| COc1ccccc1CN1Cc2cc(OC)c(OS(N)(=O)=O)cc2NC1=O | 0.3 |
| COc1cc2c(cc1O)NC(=O)N(Cc1cccc(Cl)c1)C2 | 81 |
| COc1cc2c(cc1O)NC(=O)N(Cc1ccccc1OC)C2 | 2.2 |
| COc1cc2c(cc1OS(N)(=O)=O)NC(=O)N(Cc1cccc(OC)c1OC)C2 | 0.8 |
| COc1cc2c(cc1O)NC(=O)N(Cc1ccccc1)C2 | > 100 |

More lines, now with the values ahead:

| GI50 [µM] | Structure (SMILES) |
| --- | --- |
| 1.5 | COc1ccc(OC)c(CN2Cc3cc(OC)c(O)cc3NC2=O)c1 |
| 0.05 | COc1ccc(OC)c(CN2Cc3cc(OC)c(OS(N)(=O)=O)cc3NC2=O)c1 |
| 8.4 | COc1cc2c(cc1O)NC(=O)N(Cc1cc(OC)c(OC)c(OC)c1)C2 |
| > 100 | COc1cc2c(cc1O)NC(=O)N(Cc1ccccc1F)C2 |
| 8.5 | COc1cc2c(cc1O)NC(=O)N(Cc1cccc(OC)c1OC)C2 |
| > 100 | COc1ccc(CN2Cc3cc(OC)c(O)cc3NC2=O)cc1 |
| 60 | COc1cc2c(cc1OS(N)(=O)=O)NC(=O)N(Cc1ccccc1C)C2 |
| 3.2 | COc1cc2c(cc1OS(N)(=O)=O)NC(=O)N(Cc1cccc(Cl)c1)C2 |
| 0.1 | COc1cc2c(cc1OS(N)(=O)=O)NC(=O)N(Cc1cc(OC)c(OC)c(OC)c1)C2 |
| 5.6 | COc1cc2c(cc1O)NC(=O)N(Cc1ccccc1Cl)C2 |
| 4.8 | COc1cc2c(cc1OS(N)(=O)=O)NC(=O)N(Cc1ccccc1F)C2 |

Tested on: MDA-MB-231
Assay: Antiproliferative activity against human MDA-MB-231 cells after 96 hrs by WST-1 cell proliferation assay
Type: functional
Details: MDA-MB-231, 96 h
Outline: as §1

| Structure (SMILES) | GI50 [µM] |
| --- | --- |
| COc1cc2c(cc1OS(N)(=O)=O)NC(=O)N(Cc1ccccc1)C2 | > 100 |
| COc1cccc(CN2Cc3cc(OC)c(OS(N)(=O)=O)cc3NC2=O)c1 | 34 |
| COc1cc2c(cc1OS(N)(=O)=O)NC(=O)N(Cc1ccccc1Cl)C2 | 0.2 |
| COc1cc2c(cc1O)NC(=O)N(Cc1ccccc1C)C2 | > 100 |
| COc1cccc(CN2Cc3cc(OC)c(O)cc3NC2=O)c1 | > 100 |
| COc1ccc(CN2Cc3cc(OC)c(OS(N)(=O)=O)cc3NC2=O)cc1 | > 100 |
| COc1ccccc1CN1Cc2cc(OC)c(OS(N)(=O)=O)cc2NC1=O | 0.2 |
| COc1cc2c(cc1O)NC(=O)N(Cc1cccc(Cl)c1)C2 | > 100 |
| COc1cc2c(cc1O)NC(=O)N(Cc1ccccc1OC)C2 | 5.7 |
| COc1cc2c(cc1OS(N)(=O)=O)NC(=O)N(Cc1cccc(OC)c1OC)C2 | 0.4 |
| COc1cc2c(cc1O)NC(=O)N(Cc1ccccc1)C2 | > 100 |

More lines, now with the values ahead:

| GI50 [µM] | Structure (SMILES) |
| --- | --- |
| 2.3 | COc1ccc(OC)c(CN2Cc3cc(OC)c(O)cc3NC2=O)c1 |
| 0.05 | COc1ccc(OC)c(CN2Cc3cc(OC)c(OS(N)(=O)=O)cc3NC2=O)c1 |
| 9.3 | COc1cc2c(cc1O)NC(=O)N(Cc1cc(OC)c(OC)c(OC)c1)C2 |
| > 100 | COc1cc2c(cc1O)NC(=O)N(Cc1ccccc1F)C2 |
| 8.3 | COc1cc2c(cc1O)NC(=O)N(Cc1cccc(OC)c1OC)C2 |
| > 100 | COc1ccc(CN2Cc3cc(OC)c(O)cc3NC2=O)cc1 |
| 7.4 | COc1cc2c(cc1OS(N)(=O)=O)NC(=O)N(Cc1ccccc1C)C2 |
| 2.2 | COc1cc2c(cc1OS(N)(=O)=O)NC(=O)N(Cc1cccc(Cl)c1)C2 |
| 0.1 | COc1cc2c(cc1OS(N)(=O)=O)NC(=O)N(Cc1cc(OC)c(OC)c(OC)c1)C2 |
| 5 | COc1cc2c(cc1O)NC(=O)N(Cc1ccccc1Cl)C2 |
| 4.5 | COc1cc2c(cc1OS(N)(=O)=O)NC(=O)N(Cc1ccccc1F)C2 |

Species on record: Bos taurus
Assay: Inhibition of [3H]colchicine binding to bovine brain tubulin at 5 uM after 10 mins by DEAE-cellulose filter method relative to control
Details: not given
Outline: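 Bovine brain tubulin 0.1 mg/mL (1.0 µM) with 5.0 µM [3H]colchicine and inhibitor at 5.0 µM, incubated 10 min at 37 °C. CA-4 served as comparator.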

| Structure (SMILES) | inhibition [%] |
| --- | --- |
| COc1ccc(OC)c(CN2Cc3cc(OC)c(OS(N)(=O)=O)cc3NC2=O)c1 | 61 |
| COc1cc2c(cc1OS(N)(=O)=O)NC(=O)N(Cc1ccccc1Cl)C2 | 43 |
| COc1ccccc1CN1Cc2cc(OC)c(OS(N)(=O)=O)cc2NC1=O | 55 |

Biological target: T1, Steryl-sulfatase (Homo sapiens) (UniProt P08842)
T1 sequence (whole entry): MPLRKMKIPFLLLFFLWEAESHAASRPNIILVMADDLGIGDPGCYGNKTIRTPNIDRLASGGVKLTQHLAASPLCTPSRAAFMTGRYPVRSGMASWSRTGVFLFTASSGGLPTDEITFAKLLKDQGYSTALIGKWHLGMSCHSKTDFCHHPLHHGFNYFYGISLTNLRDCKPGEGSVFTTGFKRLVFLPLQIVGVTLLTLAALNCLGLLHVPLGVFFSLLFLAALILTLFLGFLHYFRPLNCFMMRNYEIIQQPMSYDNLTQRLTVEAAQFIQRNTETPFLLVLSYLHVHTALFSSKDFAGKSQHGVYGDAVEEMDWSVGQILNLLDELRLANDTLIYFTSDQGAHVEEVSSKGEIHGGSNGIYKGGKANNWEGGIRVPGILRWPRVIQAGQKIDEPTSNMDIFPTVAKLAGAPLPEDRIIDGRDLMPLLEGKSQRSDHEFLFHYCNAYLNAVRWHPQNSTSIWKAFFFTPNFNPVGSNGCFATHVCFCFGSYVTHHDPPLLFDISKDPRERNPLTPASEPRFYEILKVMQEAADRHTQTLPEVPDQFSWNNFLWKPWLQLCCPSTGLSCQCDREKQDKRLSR
Assay: Inhibition of STS in human JEG3 cells at 10 uM using [6,7-3H]E1S as substrate after 3 hrs by liquid scintillation spectrometry
Type: cell-based
Details: not given
Outline: (§2)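 JEG-3 cells were lysed in RIPA buffer and protein measured by BCA. Lysate (50 µg protein) was incubated 3 h in PBS with [6,7-3H]E1S at 20 µM final (unlabeled E1S added), with or without inhibitor. [4-14C]E1 tracked procedural losses. E1 was separated by toluene partition and counted by scintillation. Activity taken as pmol E1/h/mg protein and expressed as percent inhibited.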

| Structure (SMILES) | inhibition |
| --- | --- |
| COc1cc2c(cc1OS(N)(=O)=O)NC(=O)N(Cc1ccccc1Cl)C2 | Active |
| COc1cc2c(cc1OS(N)(=O)=O)NC(=O)N(Cc1cccc(Cl)c1)C2 | Active |
| COc1ccccc1CN1Cc2cc(OC)c(OS(N)(=O)=O)cc2NC1=O | Active |

Biological target: T1, Steryl-sulfatase (Homo sapiens)
Assay: Inhibition of STS in human JEG3 cells at 100 uM using [6,7-3H]E1S as substrate after 3 hrs by liquid scintillation spectrometry
Type: cell-based
Details: not given
Outline: as §2

| Structure (SMILES) | inhibition |
| --- | --- |
| COc1cc2c(cc1OS(N)(=O)=O)NC(=O)N(Cc1ccccc1)C2 | inactive |
| CCc1cc2c(cc1OS(N)(=O)=O)CCN(Cc1cc(OC)c(OC)c(OC)c1)C2 | Active |
| COc1cc2c(cc1OS(N)(=O)=O)NC(=O)N(Cc1ccccc1Cl)C2 | 70 to 80% |
| CCc1cc2c(cc1OS(N)(=O)=O)CCN(Cc1cc(Br)c(OC)c(OC)c1)C2 | Active |
| COc1ccc(CN2Cc3cc(OC)c(OS(N)(=O)=O)cc3NC2=O)cc1 | inactive |
| COc1ccccc1CN1Cc2cc(OC)c(OS(N)(=O)=O)cc2NC1=O | 70 to 80% |
| COc1cc2c(cc1OS(N)(=O)=O)NC(=O)N(Cc1cccc(OC)c1OC)C2 | inactive |
| COc1cc2c(cc1OS(N)(=O)=O)CCN(Cc1cc(Br)c(OC)c(OC)c1)C2 | 45% |

The remaining lines, values ahead:

| inhibition | Structure (SMILES) |
| --- | --- |
| inactive | COc1ccc(OC)c(CN2Cc3cc(OC)c(O)cc3NC2=O)c1 |
| inactive | COc1ccc(OC)c(CN2Cc3cc(OC)c(OS(N)(=O)=O)cc3NC2=O)c1 |
| Active | COc1cc(CN2CCc3cc(OS(N)(=O)=O)ccc3C2)cc(OC)c1OC |
| Active | COc1cc(CN2CCc3cc(O)ccc3C2)cc(OC)c1OC |
| Active | COc1cc2c(cc1O)CCN(Cc1cc(Br)c(OC)c(OC)c1)C2 |
| 20 to 25% | COc1cc2c(cc1OS(N)(=O)=O)NC(=O)N(Cc1ccccc1C)C2 |
| 70 to 80% | COc1cc2c(cc1OS(N)(=O)=O)NC(=O)N(Cc1cccc(Cl)c1)C2 |
| inactive | COc1cc2c(cc1OS(N)(=O)=O)NC(=O)N(Cc1cc(OC)c(OC)c(OC)c1)C2 |
| 20 to 25% | COc1cc2c(cc1OS(N)(=O)=O)NC(=O)N(Cc1ccccc1F)C2 |

Tested on: RPMI-8226
Assay: Antitumor activity against human RPMI8226 cell lines xenografted in NCr-nude mouse assessed as tumor growth inhibition at 20 mg/kg, po for 28 days measured on day 53
Type: functional
Details: RPMI-8226, po, read-out: TGI
Outline: (§3)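 Female NCr-nude mice, 4-6 weeks old. 6 x 10^6 tumor cells mixed with an equal volume of Matrigel were implanted subcutaneously in the left flank. At about 100 mm3, mice were randomized into 3 groups of 6. Oral vehicle or compound given for 28 days. Tumor weight estimated as (w2 x l)/2 and read at day 53, 18 days after dosing ended.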

| Structure (SMILES) | inhibition in vivo at 20 mg/kg [%] |
| --- | --- |
| COc1ccccc1CN1Cc2cc(OC)c(OS(N)(=O)=O)cc2NC1=O | 27 |

Tested on: RPMI-8226
Assay: Antitumor activity against human RPMI8226 cell lines xenografted in NCr-nude mouse assessed as tumor growth inhibition at 40 mg/kg, po for 28 days measured on day 53
Type: functional
Details: RPMI-8226, po, read-out: TGI
Outline: as §3

| Structure (SMILES) | inhibition in vivo at 40 mg/kg [%] |
| --- | --- |
| COc1ccccc1CN1Cc2cc(OC)c(OS(N)(=O)=O)cc2NC1=O | 31 |

Tested on: MDA-MB-231
Assay: Antiproliferative activity against human MDA-MB-231 cells after 48 hrs by MTT assay
Type: functional
Details: MDA-MB-231, 48 h

| Structure (SMILES) | GI50 [µM] |
| --- | --- |
| COc1ccc(/C=C\c2cc(OC)c(OC)c(OC)c2)cc1O [COMBRETASTATIN A4] | 0.045 |
